Reference: ChEMBL document CHEMBL1777776, “Identification of 2-mercaptohexanoic acids as dual inhibitors of 5-lipoxygenase and microsomal prostaglandin E₂ synthase-1” (Bioorg Med Chem, 2011)
Activity calls are given as the source filed them. The rule behind the calls is not given here.

Columns and labels:
[1] = target: T1, Prostaglandin G/H synthase 1 (Ovis aries) (UniProt P05979); assay: Inhibition of ovine COX1 assessed as residual activity at 10 uM after 5 mins
T1 sequence (whole entry): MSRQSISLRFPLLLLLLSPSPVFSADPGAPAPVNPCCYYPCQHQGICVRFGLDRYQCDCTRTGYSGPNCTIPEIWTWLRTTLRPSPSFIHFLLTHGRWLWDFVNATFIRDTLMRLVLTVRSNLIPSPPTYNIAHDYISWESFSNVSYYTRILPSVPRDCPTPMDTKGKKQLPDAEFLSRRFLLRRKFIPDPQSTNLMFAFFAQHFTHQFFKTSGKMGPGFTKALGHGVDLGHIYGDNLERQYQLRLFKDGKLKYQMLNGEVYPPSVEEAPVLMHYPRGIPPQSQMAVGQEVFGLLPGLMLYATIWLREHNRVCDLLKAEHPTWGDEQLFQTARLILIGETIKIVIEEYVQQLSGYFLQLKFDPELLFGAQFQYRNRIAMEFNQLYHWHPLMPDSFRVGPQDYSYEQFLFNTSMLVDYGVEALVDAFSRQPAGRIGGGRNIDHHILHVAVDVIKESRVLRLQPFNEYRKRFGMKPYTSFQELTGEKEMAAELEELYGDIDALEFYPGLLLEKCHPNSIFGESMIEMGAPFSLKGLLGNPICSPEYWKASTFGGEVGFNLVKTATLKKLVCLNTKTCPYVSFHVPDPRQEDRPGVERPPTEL
Method in brief: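 Ovine COX-1 (50 units) or human recombinant COX-2 (20 units) in 1 ml 100 mM Tris pH 8 with 5 mM glutathione, 5 µM haemoglobin and 100 µM EDTA. Preincubated with 10 µM compound 5 min at 4 °C, warmed 60 s at 37 °C. Started with AA (5 µM for COX-1, 2 µM for COX-2), run 5 min at 37 °C. 12-HHT extracted and analysed by HPLC. n = 3.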

[2] = target: T2, Polyunsaturated fatty acid 5-lipoxygenase (Homo sapiens) (UniProt P09917); assay: Inhibition of 5-lipoxygenase in LPS/fMLP-stimulated human PMNL assessed as enzyme product formation preincubated 15 mins by ELISA analysis; conditions: in the assay text read “10 mins” for “15 mins”
T2 sequence (whole entry): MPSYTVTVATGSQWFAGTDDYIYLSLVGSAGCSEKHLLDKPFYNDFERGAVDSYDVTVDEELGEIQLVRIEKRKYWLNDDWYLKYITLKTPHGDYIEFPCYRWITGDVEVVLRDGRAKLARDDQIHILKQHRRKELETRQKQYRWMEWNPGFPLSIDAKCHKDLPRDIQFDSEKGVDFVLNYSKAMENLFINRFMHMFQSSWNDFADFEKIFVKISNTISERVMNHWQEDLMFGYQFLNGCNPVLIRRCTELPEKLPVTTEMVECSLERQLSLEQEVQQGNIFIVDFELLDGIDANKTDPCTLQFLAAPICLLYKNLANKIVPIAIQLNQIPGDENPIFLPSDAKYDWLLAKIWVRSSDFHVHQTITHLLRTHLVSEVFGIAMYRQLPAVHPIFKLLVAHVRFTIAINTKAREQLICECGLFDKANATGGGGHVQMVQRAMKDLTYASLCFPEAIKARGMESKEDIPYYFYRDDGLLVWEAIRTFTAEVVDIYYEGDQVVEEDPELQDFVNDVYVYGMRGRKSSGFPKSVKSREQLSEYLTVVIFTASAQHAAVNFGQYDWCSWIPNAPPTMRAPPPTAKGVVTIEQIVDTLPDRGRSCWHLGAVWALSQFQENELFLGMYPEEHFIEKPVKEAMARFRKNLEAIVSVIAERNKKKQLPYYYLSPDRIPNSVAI
Method in brief: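 Human PMNL in PBS/glucose primed with 1 µg/ml LPS for 10 min at 37 °C, then 0.3 U/ml adenosine deaminase added. After another 10 min, cells given compound (0.3–10 µM) for 10 min, then stimulated with 1 µM fMLP. LTB₄ measured by ELISA.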

[3] = target: T2, Polyunsaturated fatty acid 5-lipoxygenase (Homo sapiens); assay: Inhibition of human recombinant 5-lipoxygenase expressed in Escherichia coli BL21 assessed as enzyme product formation measured after washout
Method in brief: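 Human 5-LO expressed in E. coli BL21 (pT3-5LO), affinity-purified and used at once. 0.5 µg enzyme in 1 ml PBS/EDTA with 1 mM ATP preincubated with compound 5–10 min at 4 °C, then warmed 30 s at 37 °C. Reaction started with 2 mM CaCl₂ and AA (routinely 20 µM), with or without 1 µM 13(S)-HpODE. Run 10 min at 37 °C, stopped with ice-cold methanol, products analysed by HPLC. Washout: 10-fold dilution (10 to 1 µM).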

Activity [1]: 79.2% | inhibition [2]: Active | inhibition [3]: Active
SMILES: CCCCC(Sc1ccc(OCCCOc2ccc(-c3ccccc3)cc2)cc1)C(=O)O (stereo not drawn)
